Key:
[1] = molecular target: T1, NAD-dependent protein deacetylase sirtuin-2 (Homo sapiens) (UniProt Q8IXJ6); assay: (§1) Inhibition of recombinant GST-tagged human SIRT2 expressed in Escherichia coli at 200 uM using FLUOR DE LYS SIRT2 as substrate preincubated with substrate for 5 mins followed by enzyme addition and measured after 1 hr in presence of NAD+ by fluorescence based assay relative to control
T1 sequence (whole entry): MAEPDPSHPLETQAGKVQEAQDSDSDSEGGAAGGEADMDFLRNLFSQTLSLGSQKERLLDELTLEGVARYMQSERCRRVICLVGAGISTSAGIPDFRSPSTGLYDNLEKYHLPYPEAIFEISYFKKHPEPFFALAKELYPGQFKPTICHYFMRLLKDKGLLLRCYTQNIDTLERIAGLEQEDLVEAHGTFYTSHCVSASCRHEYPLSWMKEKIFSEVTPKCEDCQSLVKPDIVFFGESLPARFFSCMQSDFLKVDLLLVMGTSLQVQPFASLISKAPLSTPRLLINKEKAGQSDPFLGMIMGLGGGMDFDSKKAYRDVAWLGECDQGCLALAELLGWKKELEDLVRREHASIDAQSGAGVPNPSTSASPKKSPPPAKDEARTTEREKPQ
Method in brief: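 Fluor de Lys assay using GST-SIRT2 produced in-house and acetylated peptide substrate KI179 at 0.7 Km, with NAD+ at 0.9 Km in SIRT assay buffer. Buffer, substrate, NAD+ and compound in DMSO were preincubated 5 min at room temp; enzyme started the 1 h, 37 °C reaction. Developer with nicotinamide was added for 45 min at 37 °C; fluorescence read at ex 370/em 460 nm. SD, n = 3.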

[2] = molecular target: T2, NAD-dependent protein deacetylase sirtuin-1 (Homo sapiens) (UniProt Q96EB6); assay: Inhibition of recombinant GST-tagged human SIRT1 at 200 uM using FLUOR DE LYS SIRT1 as substrate preincubated with substrate for 5 mins followed by enzyme addition and measured after 1 hr in presence of NAD+ by fluorescence based assay relative to control
T2 sequence (whole entry): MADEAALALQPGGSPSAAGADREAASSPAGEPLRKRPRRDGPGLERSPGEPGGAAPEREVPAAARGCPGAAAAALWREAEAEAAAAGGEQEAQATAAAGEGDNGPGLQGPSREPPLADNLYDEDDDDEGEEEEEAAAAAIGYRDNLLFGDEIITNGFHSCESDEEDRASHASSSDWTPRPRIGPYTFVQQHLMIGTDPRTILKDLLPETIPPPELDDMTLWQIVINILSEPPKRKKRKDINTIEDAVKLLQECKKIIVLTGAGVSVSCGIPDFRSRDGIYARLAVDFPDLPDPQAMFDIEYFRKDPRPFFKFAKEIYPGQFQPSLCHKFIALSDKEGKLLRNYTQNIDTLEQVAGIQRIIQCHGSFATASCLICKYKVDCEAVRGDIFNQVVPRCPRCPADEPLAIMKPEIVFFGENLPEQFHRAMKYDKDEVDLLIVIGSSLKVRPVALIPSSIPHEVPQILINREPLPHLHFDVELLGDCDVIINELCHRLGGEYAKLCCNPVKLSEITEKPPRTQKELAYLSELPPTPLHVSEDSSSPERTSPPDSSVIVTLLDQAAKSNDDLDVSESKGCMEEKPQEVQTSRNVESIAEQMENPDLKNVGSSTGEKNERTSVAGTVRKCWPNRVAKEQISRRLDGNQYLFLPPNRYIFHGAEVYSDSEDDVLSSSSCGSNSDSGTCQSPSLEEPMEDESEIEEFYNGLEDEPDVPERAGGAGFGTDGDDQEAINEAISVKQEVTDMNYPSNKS
Method in brief: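 Fluor de Lys assay using GST-SIRT1 produced in-house and acetylated peptide substrate KI177 at 0.7 Km, with NAD+ at 0.9 Km in SIRT assay buffer. Buffer, substrate, NAD+ and compound in DMSO were preincubated 5 min at room temp, then enzyme was added and run 1 h at 37 °C. Developer plus nicotinamide was added for 45 min at 37 °C. Read at ex 370/em 460 nm. SD, n = 3.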

[3] = molecular target: T3, NAD-dependent protein deacetylase sirtuin-3, mitochondrial (Homo sapiens) (UniProt Q9NTG7); assay: as §1, with “recombinant N-terminal His-tagged” for “recombinant GST-tagged”, “human sirtuin 3 (102 to 399 residues)” for “human SIRT2”, “using fluor de lys” for “using FLUOR DE LYS”
T3 sequence (whole entry): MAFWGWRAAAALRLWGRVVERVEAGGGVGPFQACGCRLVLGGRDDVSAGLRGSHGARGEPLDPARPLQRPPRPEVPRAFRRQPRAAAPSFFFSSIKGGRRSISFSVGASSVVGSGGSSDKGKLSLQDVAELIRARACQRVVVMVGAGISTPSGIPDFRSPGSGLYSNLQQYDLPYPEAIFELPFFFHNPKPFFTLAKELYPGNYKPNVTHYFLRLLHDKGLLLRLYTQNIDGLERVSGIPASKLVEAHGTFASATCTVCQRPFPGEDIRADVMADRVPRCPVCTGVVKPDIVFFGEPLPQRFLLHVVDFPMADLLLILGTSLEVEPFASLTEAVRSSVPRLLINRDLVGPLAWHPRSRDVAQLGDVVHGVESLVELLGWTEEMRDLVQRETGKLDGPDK
Method in brief: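 Purchased recombinant His-SIRT3 was used with Fluor de Lys acetylated peptide substrate KI179 at 0.7 Km and NAD+ at 0.9 Km in SIRT assay buffer. Compound in DMSO was preincubated 5 min at room temp with buffer, substrate and NAD+; enzyme addition began the 1 h, 37 °C reaction. Developer with nicotinamide followed for 45 min at 37 °C; ex 370/em 460 nm read-out. SD, n = 3.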

SMILES	inhibition [1] [%]	inhibition [2] [%]	inhibition [3] [%]
CCCCCc1cc(=O)c2cc(Cl)cc(Br)c2[nH]1	26		
CCCCCN1C(=O)c2ccc(Br)cc2S1(=O)=O	6.9		
CCCCCC1Nc2c(Br)cc(Br)cc2S(=O)(=O)N1 (centres undefined)	32	4.4	5.8
O=C1c2ccc(Br)cc2S(=O)(=O)N1CCc1cccc([N+](=O)[O-])c1	6.2		
COC(=O)CCCCc1cc(=O)c2cc(Cl)cc(Br)c2[nH]1	53		
O=c1cc(Cc2ccccc2)[nH]c2c(Br)cc(Cl)cc12	58	7.6	41
CCOC(=O)CCCN1C(=O)c2ccccc2S1(=O)=O	13	8.7	7.2
O=C1CCC(=O)N1CCN1C(=O)c2ccc(Br)cc2S1(=O)=O	13		
CCCCCc1cc(=O)c2cc(Cl)cc(Br)c2o1		9.8	4.5
O=c1ccc2cc(CCC3Nc4c(Br)cc(Br)cc4S(=O)(=O)N3)ccc2[nH]1 (centres undefined)	74	25	28
CCCCCN1C(=O)c2ccccc2S1(=O)=O	34		
O=S1(=O)N=C(CCc2cccc(Br)c2)Nc2c(Br)cc(Br)cc21	24	0	3.2
O=C1c2ccccc2S(=O)(=O)N1CCCc1cccnc1	12	17	14
O=S1(=O)N=C(CCc2ccc(Br)cc2)Nc2c(Br)cc(Br)cc21	10		
O=C1c2ccc(Br)cc2S(=O)(=O)N1CCc1ccc(O)cc1	12	5.2	15
O=S1(=O)NC(CCc2cccc(Br)c2)Nc2c(Br)cc(Br)cc21 (centres undefined)	59	9.7	9.9

Results, then the compound that gave them:

inhibition [1] [%]	inhibition [2] [%]	inhibition [3] [%]	SMILES
15			O=C1c2ccc(Br)cc2S(=O)(=O)N1CCc1cccc(Br)c1
12			CCCCC1=Cc2ccccc2S(=O)(=O)N1
47	4.6	54	O=S1(=O)NC(CCc2ccccc2)Nc2c(Br)cc(Br)cc21 (centres undefined)
75			O=c1cc(CCc2ccccc2)oc2c(Br)cc(Cl)cc12
29			CCCCC1=Cc2ccc(Br)cc2S(=O)(=O)N1
34	14	14	O=C1c2ccccc2S(=O)(=O)N1CCc1ccccc1
35			O=S1(=O)NC(CCc2ccccc2)=Cc2ccc(Br)cc21
4.7	3.8	1.6	O=C1c2ccc(Br)cc2S(=O)(=O)N1CCc1ccccc1
15			O=S1(=O)NC(CCc2ccccc2)=Cc2ccccc21
15			O=S1(=O)N=C(CCc2ccccc2)Nc2c(Br)cc(Br)cc21

— ChEMBL document CHEMBL4613235, “A scaffold replacement approach towards new sirtuin 2 inhibitors” (Bioorg Med Chem, 2020)
